The test system of one series is HCT-116. Kind of series: Antiproliferative activity against human HCT116 cells after 72 hrs by MTT assay. Type of series: functional, cell-based. The procedure, abridged: (§1)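 Cells from ATCC grown in DMEM or RPMI-1640 with 5% FCS, 2 mM L-glutamine, and penicillin/streptomycin at 37 °C, 5% CO2. 5 × 10³ log-phase cells per well were exposed to serial dilutions (from 10 mM DMSO stocks; 0.1% DMSO vehicle control), each dose in duplicate, for 72 h. MTT was added for 2 h and absorbance read at 540 nm. IC50 is the 50% viability inhibition versus vehicle. Mean ± SD of 4–5 independent experiments.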
(In general: Formazan colour is commonly taken as a measure of viable cells.)

Series [1] deals with P388. Kind of series: Antitumor activity against mouse P388 cells xenografted in B6D2F1 mouse assessed as increase in lifespan at 1 mg/kg, ip administered daily for 5 days relative to untreated control. It counts as functional. The following applies: route intraperitoneal. The procedure, abridged:
(§2)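 Each group of 10 B6D2F1 mice received 10^6 P388 lymphoma cells ip on day 0. Drug was dissolved in 0.1% DMSO, diluted with saline and given once daily for 5 days; controls were untreated. ILS (%) = (Dt−Dc)/Dc × 100, where Dt and Dc are mean survival times in days for treated and control groups.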

Series [2] relates to P388. The series is described as follows: Antitumor activity against mouse P388 cells xenografted in B6D2F1 mouse assessed as increase in lifespan at 2 mg/kg, ip administered daily for 5 days relative to untreated control. It counts as functional. The following applies: route intraperitoneal. The essentials: as §2
A further series has as its system K562. The series is described as follows: Antiproliferative activity against human K562 cells after 72 hrs by MTT assay. Type of series: functional, cell-based. The procedure, abridged: as §1
Series [3] relates to B16. Kind of series: Antitumor activity against mouse B16 cells xenografted in B6D2F1 mouse assessed as tumor growth inhibition at 2 mg/kg, iv administered on days 1,4,7,10 and 13 measured 28 days post tumor challenge. Type of series: functional. The following applies: B16, 672 h, read-out: GI. The essentials:
(§3)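 B6D2F1 mice, 10 per group, received 10⁶ B16 melanoma cells s.c. into the right flank on day 0. Compound diluted in saline was given iv on days 1, 4, 7, 10, 13 (5 injections) or days 1–22 every third day (8 injections). Controls were left untreated, and mice were sacrificed by day 28. ITG% = (Mc−Mt)/Mc × 100, using calculated tumor weight (a×b×c)/2.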

Series [4] relates to B16. The series is described as follows: Antitumor activity against mouse B16 cells xenografted in B6D2F1 mouse assessed as tumor growth inhibition at 2 mg/kg, iv administered on days 1,4,7,10,13,16,19 and 22 measured 28 days post tumor challenge. It counts as functional. The following applies: B16, 672 h, read-out: GI. The essentials:
as §3

The nature of series [5]: Toxicity in mouse P388 cells xenografted B6D2F1 mouse assessed as mortality at 4 mg/kg, ip administered daily for 5 days. It counts as organism-based. Details: dose 4 mg/kg, route intraperitoneal. The following applies: in vivo, read-out: Activity. The procedure, abridged:
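B6D2F1 mice, 10 per group, were inoculated ip with 10^6 P388 cells on day 0. Drug in 0.1% DMSO, diluted in saline, was given daily for 5 days. Physical condition, body weight, behaviour, nutrition and hair cover were monitored daily. Mortality was scored as drug-related toxicity deaths.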

The subject of series [6] is Nucleic Acid. The series is described as follows: Binding affinity to Salmon sperm DNA assessed as increase in fluorescence at 1.34 uM by spectrophotometry. The following applies: Salmonidae.
Series [7] concerns Nucleic Acid. The series is described as follows: Binding affinity to Salmon sperm DNA at 1.34 uM by Scatchard plot analysis. Particulars: Salmonidae. Type of series: nucleic-acid assay.
The subject of series [8] is Nucleic Acid. The series is described as follows: Binding affinity to Salmon sperm DNA assessed as increase in fluorescence at 1.34 uM by spectrophotometry. It counts as nucleic-acid assay. Particulars: Salmonidae.

Structures are written as SMILES.

In the series with HCT-116, `CO[C@H]1[C@H](O)C[C@@H](O[C@@H]2C[C@H](Oc3cc(O)c4c(O)c5c(cc4c3)C[C@@H]([C@H](OC)C(=O)NCCCO)[C@H](O[C@H]3C[C@H](O[C@H]4C[C@H](O[C@H]6C[C@@](C)(O)[C@@H](OC(=O)C(C)C)[C@H](C)O6)[C@H](O)[C@@H](C)O4)[C@H](O)[C@@H](C)O3)C5=O)O[C@H](C)[C@H]2OC(C)=O)O[C@@H]1C` yielded an IC50 of 156 nM.
For `CO[C@H]1[C@H](O)C[C@@H](O[C@@H]2C[C@H](Oc3cc(O)c4c(O)c5c(cc4c3)C[C@@H]([C@H](OC)C(=O)[C@@H](O)[C@@H](C)O)[C@H](O[C@H]3C[C@H](O[C@H]4C[C@H](O[C@H]6C[C@@](C)(O)[C@@H](OC(=O)C(C)C)[C@H](C)O6)[C@H](O)[C@@H](C)O4)[C@H](O)[C@@H](C)O3)C5=O)O[C@H](C)[C@H]2OC(C)=O)O[C@@H]1C` [OLIVOMYCIN A], the Activity was 24% in the series with P388 [1] and 35% with P388 [2]. Further, the IC50 in the series on K562 turned out to be 50 nM; in the series on HCT-116, 20 nM. For the same molecule, the inhibition in vivo at 2 mg/kg in the series with B16 [3] came to 48%; in the series with B16 [4], 45%. Also, the mortality at 120 h in [5] is 87%.
For the molecule `CO[C@H]1[C@H](O)C[C@@H](O[C@@H]2C[C@H](Oc3cc(O)c4c(O)c5c(cc4c3)C[C@@H]([C@H](OC)C(=O)O)[C@H](O[C@H]3C[C@H](O[C@H]4C[C@H](O[C@H]6C[C@@](C)(O)[C@@H](OC(=O)C(C)C)[C@H](C)O6)[C@H](O)[C@@H](C)O4)[C@H](O)[C@@H](C)O3)C5=O)O[C@H](C)[C@H]2OC(C)=O)O[C@@H]1C` [OLIVOMYCIN SA], the half-inhibitory concentration (IC50) turned out to be 2200 nM in the series on K562 and 2000 nM in the series with HCT-116. Also, the Activity entry with Nucleic Acid [6] and with Nucleic Acid [8] was “Dose-dependent effect” throughout. In addition, the K in the series on Nucleic Acid [7] was determined as 2.1 ×10⁴ /M.
In turn, `CO[C@H]1[C@H](O)C[C@@H](O[C@@H]2C[C@H](Oc3cc(O)c4c(O)c5c(cc4c3)C[C@@H]([C@H](OC)C(=O)NC3C4CC6CC(C4)CC3C6)[C@H](O[C@H]3C[C@H](O[C@H]4C[C@H](O[C@H]6C[C@@](C)(O)[C@@H](OC(=O)C(C)C)[C@H](C)O6)[C@H](O)[C@@H](C)O4)[C@H](O)[C@@H](C)O3)C5=O)O[C@H](C)[C@H]2OC(C)=O)O[C@@H]1C` (some centres undefined) gave an IC50 in the series with HCT-116 of 180 nM.
Same read-out and setting: with `CNC(=O)[C@@H](OC)[C@@H]1Cc2cc3cc(O[C@H]4C[C@@H](O[C@@H]5C[C@@H](O)[C@H](OC)[C@@H](C)O5)[C@H](OC(C)=O)[C@@H](C)O4)cc(O)c3c(O)c2C(=O)[C@H]1O[C@H]1C[C@H](O[C@H]2C[C@H](O[C@H]3C[C@@](C)(O)[C@@H](OC(=O)C(C)C)[C@H](C)O3)[C@H](O)[C@@H](C)O2)[C@H](O)[C@@H](C)O1` the figure was 120 nM.
Consider `CO[C@H]1[C@H](O)C[C@@H](O[C@@H]2C[C@H](Oc3cc(O)c4c(O)c5c(cc4c3)C[C@@H]([C@H](OC)C(=O)NCc3ccc(F)cc3)[C@H](O[C@H]3C[C@H](O[C@H]4C[C@H](O[C@H]6C[C@@](C)(O)[C@@H](OC(=O)C(C)C)[C@H](C)O6)[C@H](O)[C@@H](C)O4)[C@H](O)[C@@H](C)O3)C5=O)O[C@H](C)[C@H]2OC(C)=O)O[C@@H]1C`, for which the results for the IC50 with K562 and with HCT-116 were 148 nM and 278 nM, respectively.
`CO[C@H]1[C@H](O)C[C@@H](O[C@@H]2C[C@H](Oc3cc(O)c4c(O)c5c(cc4c3)C[C@@H]([C@H](OC)C(N)=O)[C@H](O[C@H]3C[C@H](O[C@H]4C[C@H](O[C@H]6C[C@@](C)(O)[C@@H](OC(=O)C(C)C)[C@H](C)O6)[C@H](O)[C@@H](C)O4)[C@H](O)[C@@H](C)O3)C5=O)O[C@H](C)[C@H]2OC(C)=O)O[C@@H]1C`: in the series on HCT-116, 100 nM corresponded to half-maximal inhibition (IC50).
For the molecule `CO[C@H]1[C@H](O)C[C@@H](O[C@@H]2C[C@H](Oc3cc(O)c4c(O)c5c(cc4c3)C[C@@H]([C@H](OC)C(=O)NCCN(C)C)[C@H](O[C@H]3C[C@H](O[C@H]4C[C@H](O[C@H]6C[C@@](C)(O)[C@@H](OC(=O)C(C)C)[C@H](C)O6)[C@H](O)[C@@H](C)O4)[C@H](O)[C@@H](C)O3)C5=O)O[C@H](C)[C@H]2OC(C)=O)O[C@@H]1C`, the IC50 in the series on K562 was found to be 47 nM; in the series on HCT-116, 20 nM.
In the same order, the values of `COC(=O)[C@H](C)NC(=O)[C@@H](OC)[C@@H]1Cc2cc3cc(O[C@H]4C[C@@H](O[C@@H]5C[C@@H](O)[C@H](OC)[C@@H](C)O5)[C@H](OC(C)=O)[C@@H](C)O4)cc(O)c3c(O)c2C(=O)[C@H]1O[C@H]1C[C@H](O[C@H]2C[C@H](O[C@H]3C[C@@](C)(O)[C@@H](OC(=O)C(C)C)[C@H](C)O3)[C@H](O)[C@@H](C)O2)[C@H](O)[C@@H](C)O1` are 63 nM and 20 nM.
The like results for `CO[C@H]1[C@H](O)C[C@@H](O[C@@H]2C[C@H](Oc3cc(O)c4c(O)c5c(cc4c3)C[C@@H]([C@H](OC)C(=O)N[C@@H]3[C@@H](O)[C@@H](O)[C@@H](CO)O[C@H]3O)[C@H](O[C@H]3C[C@H](O[C@H]4C[C@H](O[C@H]6C[C@@](C)(O)[C@@H](OC(=O)C(C)C)[C@H](C)O6)[C@H](O)[C@@H](C)O4)[C@H](O)[C@@H](C)O3)C5=O)O[C@H](C)[C@H]2OC(C)=O)O[C@@H]1C` were, in that order, 2390 nM and over 12500 nM.

For orientation: IC50 means the concentration that inhibits the measured activity by half. Low readings indicate higher potency, high ones lower potency.

For the origin of these results see ChEMBL document CHEMBL1926623, “Modification of olivomycin A at the side chain of the aglycon yields the derivative with perspective antitumor characteristics” (Bioorg Med Chem, 2011).
